Assays:
Format in all cases: functional
[1] = molecular target: T1, Estrogen receptor (Mus musculus) (UniProt O08537+P19785); experiment: Estrogenic effect in uterotrophic assay in mice at 10 nM/animal dose
Method in brief: (§1)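 Immature female NMRI mice (20 days old, 10–12 g, six per group) given test compound sc once daily for three consecutive days in poly(ethylene glycol) 400/H2O (1.8% NaCl) 1:1. Uteri excised 24 h after last injection, fixed in Bouin's solution, dried, weighed. Effect = uterus dry weight (mg)/body weight (g) × 100, expressed relative to vehicle and estrone standard (0.4 μg) as % estrogenic effect.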

[2] = molecular target: T1, Estrogen receptor (Mus musculus); experiment: Estrogenic effect in uterotrophic assay in mice at 0.1 nM/animal dose; method in brief: as §1
[3] = molecular target: T1, Estrogen receptor (Mus musculus); experiment: Estrogenic effect in uterotrophic assay in mice at 1 nM/animal dose; method in brief: as §1
[4] = molecular target: T1, Estrogen receptor (Mus musculus); experiment: Estrogenic effect in uterotrophic assay in mice at 100 nM/animal dose; method in brief: as §1
[5] = molecular target: T1, Estrogen receptor (Mus musculus); experiment: Estrogenic effect in uterotrophic assay in mice at 1000 nM/animal dose; method in brief: as §1

T1 sequence (O08537 whole entry, looked up): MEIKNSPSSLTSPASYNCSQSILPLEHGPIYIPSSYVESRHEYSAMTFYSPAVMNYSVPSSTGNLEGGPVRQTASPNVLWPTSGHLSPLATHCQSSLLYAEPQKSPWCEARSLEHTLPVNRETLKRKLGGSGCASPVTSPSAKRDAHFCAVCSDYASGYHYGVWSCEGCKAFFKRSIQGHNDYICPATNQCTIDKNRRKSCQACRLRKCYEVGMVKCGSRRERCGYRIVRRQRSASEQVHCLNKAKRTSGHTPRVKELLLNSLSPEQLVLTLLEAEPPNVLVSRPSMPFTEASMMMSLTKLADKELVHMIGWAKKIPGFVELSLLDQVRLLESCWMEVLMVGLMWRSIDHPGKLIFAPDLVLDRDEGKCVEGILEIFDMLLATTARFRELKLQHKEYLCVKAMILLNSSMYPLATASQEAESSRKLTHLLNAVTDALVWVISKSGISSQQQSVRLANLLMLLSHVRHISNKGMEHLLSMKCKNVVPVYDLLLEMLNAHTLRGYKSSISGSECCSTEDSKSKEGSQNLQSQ
T1 sequence (P19785 whole entry, looked up): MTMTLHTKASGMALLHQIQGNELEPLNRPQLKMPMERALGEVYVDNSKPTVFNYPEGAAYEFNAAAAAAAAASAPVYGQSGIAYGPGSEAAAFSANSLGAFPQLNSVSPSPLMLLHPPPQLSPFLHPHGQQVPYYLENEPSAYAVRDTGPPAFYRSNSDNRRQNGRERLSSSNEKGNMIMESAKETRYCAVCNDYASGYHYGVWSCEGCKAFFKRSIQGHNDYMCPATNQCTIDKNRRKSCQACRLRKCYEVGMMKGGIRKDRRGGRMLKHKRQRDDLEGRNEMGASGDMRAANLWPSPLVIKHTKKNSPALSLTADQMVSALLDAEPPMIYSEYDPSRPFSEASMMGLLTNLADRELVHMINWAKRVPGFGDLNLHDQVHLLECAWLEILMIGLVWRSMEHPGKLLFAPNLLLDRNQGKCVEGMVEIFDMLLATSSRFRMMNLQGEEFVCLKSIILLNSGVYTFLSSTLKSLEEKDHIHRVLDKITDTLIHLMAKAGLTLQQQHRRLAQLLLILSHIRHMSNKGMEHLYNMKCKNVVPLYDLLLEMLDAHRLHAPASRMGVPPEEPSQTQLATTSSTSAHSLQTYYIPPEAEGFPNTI

SMILES	Estrogenic effect [1] [%]	Estrogenic effect [2] [%]	Estrogenic effect [3] [%]	Estrogenic effect [4] [%]	Estrogenic effect [5] [%]
NC(CCC(N)c1c(Cl)cc(O)cc1Cl)c1c(Cl)cc(O)cc1Cl (stereo in doubt)	135	0	38	100	
CNC(CCC(NC)c1c(Cl)cc(O)cc1Cl)c1c(Cl)cc(O)cc1Cl (stereo in doubt)	139	0	47	127	47
CCNC(CCC(N)c1c(Cl)cc(O)cc1Cl)c1c(Cl)cc(O)cc1Cl (stereo unspecified)	140	22	93	156	
CNC(CCC(NC)c1c(Cl)cc(O)cc1Cl)c1c(Cl)cc(O)cc1Cl (racemic)	3	0	0	12	72
NC(CCC(N)c1c(Cl)cc(O)cc1Cl)c1c(Cl)cc(O)cc1Cl (racemic)	13	0	0	10	21
CCNC(CCC(NCC)c1c(Cl)cc(O)cc1Cl)c1c(Cl)cc(O)cc1Cl (racemic)	78	0	0	142	
CCNC(CCC(NCC)c1c(Cl)cc(O)cc1Cl)c1c(Cl)cc(O)cc1Cl (stereo in doubt)	140	61	125	128	
